Source: PubChem BioAssay (Sanford-Burnham Center for Chemical Genomics)
PABP FP inh – blocks human PABP binding to poly(A) RNA; fluorescence polarization; AID 2014; inhibition, % at 35 µM; P11940; 1% of 290,000 active;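 further: calls also rest on retests at 20 µM and on dose response follow-up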
Target sequence (P11940 whole entry, looked up): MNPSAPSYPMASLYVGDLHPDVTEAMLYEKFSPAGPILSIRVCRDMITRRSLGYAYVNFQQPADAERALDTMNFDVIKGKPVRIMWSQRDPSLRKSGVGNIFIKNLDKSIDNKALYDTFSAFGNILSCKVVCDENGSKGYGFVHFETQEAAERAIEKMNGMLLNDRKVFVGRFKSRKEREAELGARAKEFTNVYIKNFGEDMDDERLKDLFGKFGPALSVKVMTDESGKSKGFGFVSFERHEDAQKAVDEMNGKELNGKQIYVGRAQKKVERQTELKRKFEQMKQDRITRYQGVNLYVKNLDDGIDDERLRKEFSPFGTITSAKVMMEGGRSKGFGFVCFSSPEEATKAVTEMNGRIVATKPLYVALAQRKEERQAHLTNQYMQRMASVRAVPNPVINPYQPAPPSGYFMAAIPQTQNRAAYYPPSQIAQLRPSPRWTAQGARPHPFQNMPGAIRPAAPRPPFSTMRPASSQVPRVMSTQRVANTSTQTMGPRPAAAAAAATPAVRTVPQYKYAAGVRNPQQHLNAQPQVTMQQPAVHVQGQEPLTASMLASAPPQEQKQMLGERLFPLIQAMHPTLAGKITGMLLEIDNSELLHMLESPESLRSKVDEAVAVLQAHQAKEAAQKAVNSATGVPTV
SKN-1 inh – blocks SKN-1 activity in C. elegans; C. elegans VP596 Pgst-4::GFP/RFP ratio, acrylamide-induced, 24 h; inhibition, % at 21.8 µM; 0.49% of 360,000 active;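 active means interference check ratio from 0.5 to 1.5 plus GFP to RFP signal ratio inhibition reaching or exceeding a fixed threshold, cut at about 30% in these data, passing the limit was not always enough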
eIF4H FP inh – inhibitors of RNA binding by human eIF4H; Q15056; eIF4H fluorescence polarization binding assay; inhibition, % at 35 µM; 0.94% of 290,000 active;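 further: calls also rest on retests at 20 µM and on dose response follow-up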
PABP1 MLLE inh – blocks PAM2 peptide binding to the PABP1 MLLE domain; inhibition, % at 20 µM; GST-MLLE / FITC-PAM2 fluorescence polarization; 0.36% of 360,000 active; AID 588489; P11940; in the data active means inhibition above about 35%, passing the limit was not always enough;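 further: plate controls were DMSO wells with GST-MLLE for no effect and wells lacking GST-MLLE protein for full effect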
MT1-MMP act inh – inhibitors of human MT1-MMP activation; P50281; HT1080 RFP-PRO-GFP cells, GFP/RFP ratio fluorescence, overnight; percent of plate control window, DMSO zero; GFP/RFP ratio change, % at 20 µM; 0.061% of 360,000 active;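 active means GFP/RFP ratio change of at least 30% with cell ATP level not reduced by more than half and red fluorescence within 50% of control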
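system = RFP-PRO-GFP reporter HT1080 cells | dosing = 20 µM single dose, 1% DMSO | timing = overnight cell settling, then overnight compound exposure, 37 °C, 5% CO2 | read-out basis = GFP/RFP fluorescence ratio | controls = DMSO and RFP-L50D-GFP cell wells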
* marks the source's active call; other numbers are inactive results; ? = inconclusive; · = no result shown; + = active, no number. Sampled rows, rich in hits. Any-hit rate of the full collection: about 1.7%. Unless noted, how the calls were made is not given here.

SMILES	PABP FP inh	SKN-1 inh	eIF4H FP inh	PABP1 MLLE inh	MT1-MMP act inh
COCCNC(=O)c1c(NC(=O)c2ccco2)n(Cc2ccccc2)c2nc3ccccc3nc12	15	14	18	6	-9
CCOC(=O)C1SC2(C(F)(F)F)CC1(O)c1c(C)cc(C)nc1O2 (stereo unspecified)	-7	13	-7	60*	-3
CN(C)C1C(=O)C(C(N)=O)=C(O)C2(O)C(=O)C3=C(O)c4c(O)cccc4C(C)(O)C3CC12 (stereo unspecified)	56*	4	81*	0	1
COC1C(OC(=O)c2ccc(C)[nH]2)C(O)C(Oc2ccc3c(O)c(NC(=O)c4ccc(O)c(CC=C(C)C)c4)c(=O)oc3c2Cl)OC1(C)C (stereo unspecified)	17	7	-4	5	1
COc1ccc(/C=C2/C(=O)NC(=O)N(c3ccc(C)c(C)c3)C2=O)cc1CN1C(=O)c2ccccc2C1=O	+	-1	50*	27	-3
COC(=O)C1=C(c2ccccc2OCc2ccccc2)C[C@@H]2CC[C@H]1N2C(=O)NCCc1ccc(F)cc1	·	-32	·	8	-9
CCOc1ccc(N2C(=O)/C(=C/c3ccco3)C(=O)NC2=S)cc1	11	4	23	-6	-1
COc1ccc(CN2CCN(C(=O)Cc3ccccc3)CC2)cc1Br	12	3	17	9	2
O=C1NC(=O)C(=Cc2cc3c(cc2[N+](=O)[O-])OCO3)C(=O)N1	+	-6	98*	30	-7
O=C1NC(=O)N(Cc2ccco2)C(=O)/C1=C/c1cccn1CCOc1ccccc1Cl	+	-22	?	-29	-17
CN(C)[C@@H]1C(=O)C(C(N)=O)=C(O)[C@@]2(O)C(=O)C3=C(O)c4c(O)ccc(Cl)c4[C@@](C)(O)C3C[C@@H]12 (stereo partly specified)	1	13	64	8	-25
S=C=Nc1ccccn1	0	1	0	27	-1
COP(=S)(OC)Oc1ccc(Sc2ccc(OP(=S)(OC)OC)cc2)cc1	·	12	·	36*	-2
CS(=O)(=O)c1ccc(C2=C(CNC(=O)c3cccs3)[C@H]3CC[C@@H](C2)N3Cc2ccco2)cc1	·	1	·	-3	4
CCN(CC)C(=O)c1ccc2c(c1)C1C(Cl)C(Sc3ccccc3[N+](=O)[O-])CC1C(C(=O)O)N2 (stereo unspecified)	95*	-6	90*	39	69
COc1ccc2c(c1)NP(=S)(Oc1ccccc1)N2 (stereo unspecified)	62*	-3	89*	32	-14
Cc1ccc2c(c1Cl)NC(C(=O)O)C1CC(Sc3ccccc3[N+](=O)[O-])C(Cl)C21 (stereo unspecified)	62*	16	87*	22	3
CCN(CC)C(=O)c1ccc(N(Cc2ccccc2)S(C)(=O)=O)cc1	-8	-2	-4	9	0
O=C(c1ccc(N2CCCCCC2)c([N+](=O)[O-])c1)N1CCC2(CC1)OCCO2	-6	2	1	10	3
OCCCCO	·	-4	·	-8	-2
O=C1NC(=O)C(=Cc2ccccc2[N+](=O)[O-])C(=O)N1	·	-5	·	31	0
COC(=O)C1=C(c2cc3ccccc3o2)C[C@@H]2CC[C@H]1N2C(=O)N1CCC(C)CC1	·	25	·	-5	-6
N#CC(C#N)=Cc1ccc(O)c(O)c1	·	-23	·	-19	0
O=C1NC(=S)NC(=O)C1=Cc1cccc2cc3ccccc3cc12	11	-7	98	40*	-12
CCOC(=O)C1=C(N)OC2=C(C(=O)CCC2)[C@]12C(=O)N(CC(N)=O)c1ccccc12	4	-1	-4	-3	1
SMILES	PABP FP inh	SKN-1 inh	eIF4H FP inh	PABP1 MLLE inh	MT1-MMP act inh
Cc1ccccc1N1C(=O)NC(=O)/C(=C\c2cc(Br)c(N3CCOCC3)o2)C1=O	-5	38*	?	-165	-123
CC(C)(C)c1cc(C=C(C#N)C#N)cc(C(C)(C)C)c1O	·	42*	·	-79	5
O=c1[nH]c(=O)n(-c2cccc(Cl)c2)c(O)c1/C=N/c1ccccn1	63*	18	85*	-33	-9
Cc1ccc2c(c1)NP(=S)(Oc1ccccc1)N2 (stereo unspecified)	·	1	·	37	1
COCCCNC(=O)c1c(NC(=O)c2ccccc2Cl)n(Cc2ccccc2)c2nc3ccccc3nc12	59	-1	42*	-12	-31
Cn1cccc1/C=C1\C(=O)NC(=O)N(Cc2ccccc2)C1=O	45*	23	?	-16	-22
COC(=O)C1=C(c2cccc(OC)c2OC)C[C@@H]2CC[C@H]1N2C(=O)N1CCCC1	·	-11	·	-10	-2
N=Cc1c(O)n(-c2cccc(Cl)c2)c(=O)[nH]c1=O	-2	5	0	10	-4
O=c1[nH]c(=O)n(-c2ccc(F)cc2)c(O)c1C=Nc1ccccc1N1CCCC1	77*	-6	64*	-58	3
C[C@H]1COc2cccc(N3CCN(C)CC3)c2S(=O)(=O)N1	·	14	·	·	3
O=P(NC1CCCCC1)(Oc1ccccc1)Oc1ccccc1	·	2	·	-2	2
O=c1[nH]c(=O)n(CCC2=CCCCC2)c(O)c1/C=N/Nc1cccc2ccccc12	35*	23	?	3	-22
O=C(O)c1ccc2c(c1)C1C(Cl)C(Sc3ccccc3[N+](=O)[O-])CC1C(c1cccc([N+](=O)[O-])c1)N2 (stereo unspecified)	-6	2	99	13	6
Cc1cc(N(CCCl)CCCl)ccc1C=Cc1ccncn1	·	42*	·	-107	-107
O=C(O)c1cccc2c1NC(c1cccc([N+](=O)[O-])c1)C1CC(Sc3ccccc3[N+](=O)[O-])C(Cl)C21 (stereo unspecified)	76	6	82*	12	7
CCC(C)N=Cc1c(O)n(-c2ccccc2)c(=O)[nH]c1=O (stereo unspecified)	-3	-17	-5	46*	0
CCOc1ccccc1CN1C2CCC1CC(c1ccc(C)cc1)C2 (stereo unspecified)	2	-13	2	2	2
Cc1ccccc1N1C(=O)/C(=C/c2ccco2)C(=O)NC1=S	74*	·	75*	·	·
CCc1nn(CC(=O)N2CCC3(CC2)OCCO3)c(=O)c2cc3ccccc3n12	1	-12	-1	-4	1
c1ccc(P(c2ccccc2)c2ccccn2)cc1	-2	8	-3	39*	0
Cn1cccc1/C=C1/C(=O)NC(=O)N(Cc2ccc(F)cc2)C1=O	22*	6	?	-20	-41
Cc1ccccc1N1C(=O)NC(=O)/C(=C/c2ccc(N3CCOCC3)o2)C1=O	?	19	?	-175	-48
CCN(CC)C(=O)c1ccc2c(c1)C1C=CCC1C(C(=O)O)N2 (stereo unspecified)	65*	10	85*	17	20
